Laboratory results as given in ChEMBL document CHEMBL1143867, “Novel three-component synthesis and antiproliferative properties of diversely functionalized pyrrolines” (2008).
Active and inactive are the calls of the source. No cut-off for these calls is given here.

Experiments:
Jurkat [1] = test: Growth inhibition of human Jurkat cells assessed as decrease in cell count at 50 uM by Trypan blue dye exclusion method; type: functional, cell-based
HeLa = test: Antiproliferative activity against human HeLa cells after 48 hrs by MTT assay relative to control; type: functional, cell-based
Outline: (§1)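 Cells (HeLa cervical or MCF7/AZ breast adenocarcinoma) exposed to test agents 48 h; mixtures at final 100 μM, individual isomers at final 100, 50 and 5 μM. Viability read by MTT (mitochondrial dehydrogenase activity), expressed as % remaining viability vs DMSO control. Two independent experiments, each in 4 replicates; mean ± SD.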

MCF7/AZ = test: Antiproliferative activity against human MCF7/AZ cells after 48 hrs by MTT assay relative to control; type: functional, cell-based; outline: as §1
Jurkat [2] = test: Induction of apoptosis in human Jurkat cells after 48 hrs at 50 uM by flow cytometry relative to control; type: functional
Outline: (§2)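 Jurkat T-cell leukemia cells treated 48 h with test agents at 50 μM (podophyllotoxin reference at 5 μM). Flow cytometric annexin-V/propidium iodide staining scored % apoptotic cells and % live cells, each relative to DMSO control. Two independent experiments, each in 3 replicates; mean ± SD.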

Jurkat [3] = test: Induction of apoptosis in human Jurkat cells assessed as viable cells at 50 uM after 48 hrs by flow cytometry relative to control; type: functional; conditions: read-out: Activity; outline: as §2
Jurkat [4] = test: Growth inhibition of human Jurkat cells at 50 uM by Trypan blue dye exclusion method; type: functional, cell-based
Jurkat [5] = test: Induction of apoptosis in human Jurkat cells assessed as viable cells at 5 uM after 48 hrs by flow cytometry relative to control; type: functional; conditions: read-out: Activity
Outline: (§3)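 Jurkat human T-cell leukemia cells were exposed to compound for 48 h and then stained with annexin-V/propidium iodide for flow cytometry. Apoptotic and live cell percentages are expressed relative to a DMSO control. Values are mean ± SD from two independent experiments, each run in 3 replicates.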

Jurkat [6] = test: Induction of apoptosis in human Jurkat cells after 48 hrs at 5 uM by flow cytometry relative to control; type: functional; outline: as §3

Compound | Activity (Jurkat [1]) | Activity (HeLa) | Activity (MCF7/AZ) | Activity (Jurkat [2]) | viability at 50 µM (Jurkat [3]) | Activity (Jurkat [4]) | viability at 5 µM (Jurkat [5]) | Activity (Jurkat [6])
Cc1ccc(S(=O)(=O)N2C(N)=C(C#N)[C@@H](c3ccccc3)[C@H]2C(=O)c2ccc(Br)cc2)cc1 (relative stereo) | Active | Active | Active | 30% | 56% | – | – | –
Cc1ccc(S(=O)(=O)N2C(N)=C(C#N)[C@@H](c3ccccc3)[C@@H]2C(=O)c2ccc(Br)cc2)cc1 (relative stereo) | – | Active | Active | 3% | 96% | Active | – | –
COc1ccc(S(=O)(=O)N2C(N)=C(C#N)[C@@H](c3ccccc3)[C@@H]2C(=O)c2ccc(Br)cc2)cc1 (relative stereo) | – | Active | Active | – | – | – | – | –
COc1ccc(S(=O)(=O)N2C(N)=C(C#N)[C@@H](c3ccccc3)[C@H]2C(=O)c2ccc(Br)cc2)cc1 (relative stereo) | – | Active | Active | – | – | – | – | –
COc1cc([C@@H]2c3cc4c(cc3[C@H](O)[C@H]3COC(=O)[C@H]23)OCO4)cc(OC)c1OC [PODOFILOX] | – | – | – | – | – | – | 22% | 63%
